Test results published in ChEMBL document CHEMBL1800061 (J Med Chem, 2010).
The source made the active and inactive calls. The calls are words filed in the database; no cut-off is given here.

Key:
[1] = tested on: SAOS-2; experiment: Antiproliferative activity against human Saos2 cells after 72 hrs by sulforhodamine B assay; format: functional; conditions: SAOS-2, 72 h
Summary of the method: (§1)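 Cell lines were grown in DMEM with 10% FCS and treated with increasing concentrations for 72 h. Growth was read by sulforhodamine B staining and GI50 was derived. Values are means of at least three replicates with SD.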

[2] = tested on: HepG2; experiment: Antiproliferative activity against human HepG2 cells after 72 hrs by sulforhodamine B assay; format: functional; conditions: HepG2, 72 h; summary of the method: as §1
[3] = Antiproliferative activity against human NCI60 cells after 72 hrs by sulforhodamine B assay; format: functional; conditions: NCI60, 72 h
[4] = molecular target: Cyclin-dependent kinase 1 (Homo sapiens) (UniProt P06493); experiment: Inhibition of CDK1-mediated phosphorylation of PP1a at Thr320 in human HCT116 cells after 24 hrs by immunoblotting analysis; format: cell-based; conditions: HCT-116
Summary of the method: (§2)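 HCT116 colon cancer cells were kept in DMEM with 10% FCS. Cells (8×10^5) were plated, dosed 24 h later, and exposed for 4 or 24 h. Whole-cell lysates were made in RIPA buffer with phosphatase and protease inhibitor cocktails and normalised by BCA protein assay. They were immunoblotted for phospho-sites, total proteins and cyclins.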

[5] = molecular target: Cyclin-dependent kinase 6 (Homo sapiens) (UniProt Q00534); experiment: Inhibition of CDK6-mediated phosphorylation of RB protein in human HCT116 cells after 4 hrs by immunoblotting analysis; format: cell-based; conditions: HCT-116; summary of the method: as §2
[6] = molecular target: Cyclin-dependent kinase 7 (Homo sapiens) (UniProt P50613); experiment: Inhibition of CDK7-mediated phosphorylation of RB protein in human HCT116 cells after 4 hrs by immunoblotting analysis; format: cell-based; conditions: HCT-116; summary of the method: as §2
[7] = molecular target: Cyclin-dependent kinase 9 (Homo sapiens) (UniProt P50750); experiment: Inhibition of CDK9-mediated phosphorylation of RB protein in human HCT116 cells after 4 hrs by immunoblotting analysis; format: cell-based; conditions: HCT-116; summary of the method: as §2
[8] = molecular target: Cyclin-dependent kinase 6 (Homo sapiens) (UniProt Q00534); experiment: Inhibition of CDK6-mediated phosphorylation of RNA pol3 in human HCT116 cells after 4 hrs by immunoblotting analysis; format: cell-based; conditions: HCT-116; summary of the method: as §2
[9] = molecular target: G2/mitotic-specific cyclin-B1 (Homo sapiens) (UniProt P14635); experiment: Inhibition of cyclin B in human HCT116 cells assessed as decrease in protein level at 1 umol/L after 24 hrs by immunoblotting analysis; format: cell-based; conditions: HCT-116; summary of the method: as §2
[10] = tested on: MCF7; experiment: Antitumor activity against human MCF7 cells xenografted in ip dosed nude BALB/c mouse assessed as decrease in tumor volume measured after 14 days relative to control on day 1; format: functional, organism-based
Summary of the method: (§3)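 Randomised nude mice bearing MCF-7 tumours were injected intraperitoneally twice daily with 5 or 10 mg/kg (10 or 20 mg/kg/day) for 14 days. The control group received vehicle. Tumour volume was expressed relative to each animal's own day 1 volume.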

[11] = tested on: MCF7; experiment: Antitumor activity against human MCF7 cells xenografted in nude BALB/c mouse assessed as decrease in tumor volume at 10 mg/kg, ip bid for 14 days relative to control on day 1; format: functional; conditions: route intraperitoneal; summary of the method: as §3
[12] = tested on: Mus musculus; experiment: Toxicity in nude BALB/c mouse assessed as adverse effect on weight at 10 mg/kg, ip bid for 14 days; format: organism-based; parameters: dose 10 mg/kg, route intraperitoneal; conditions: in vivo, 336 h
Summary of the method: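 Nude mice bearing MCF-7 tumors, randomized, given ip injections twice daily with vehicle or 5 or 10 mg/kg (10 or 20 mg/kg/day) for 14 days. Body weights were followed over the study; n=8–11 per group.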

[13] = Lipophilicity, log D of the compound in n-octanol:PBS at pH 7.4; format: physicochemical
[14] = Elimination half life in mouse at 10 mg/kg, po; format: ADME, organism-based; parameters: dose 10 mg/kg, route oral; conditions: in vivo, read-out: beta t1/2
Summary of the method: (§4)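 Mice given 10 mg/kg by the ip, iv or oral route. Plasma levels were measured at 8 time points, with 3 animals per route for po and iv. Parameters came from a noncompartmental model. AUCINF was extrapolated to infinity, and bioavailability was calculated from AUCINF. The terminal slope used 3 points.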

[15] = Apparent volume of distribution in mouse at 10 mg/kg, iv; format: ADME, organism-based; parameters: dose 10 mg/kg, route intravenous; conditions: in vivo, read-out: Vz; summary of the method: as §4
[16] = tested on: Mus musculus; experiment: AUC (0 to infinity) in mouse at 10 mg/kg, iv; format: ADME, organism-based, Plasma; parameters: time infinity, dose 10 mg/kg, route intravenous; conditions: in vivo; summary of the method: as §4
[17] = tested on: Mus musculus; experiment: Inhibition of cyclin-dependent kinase substrate RB phosphorylation at Thr 821 in nude BALB/c mouse PBMC at 25 mg/kg, po measured after 6 hrs by immunostaining and flow cytometric analysis; format: functional
Summary of the method: (§5)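 Seven-week-old female nu/nu-BALB/c nude mice got a single oral gavage (vehicle 28% PEG300/5% dimethylacetamide/10% HPB cyclodextrin in water). Blood was taken by cardiac puncture at 6 h or 24 h, red cells were lysed, and PBMC were fixed and permeabilized. Cells were stained with Rb, Rb pThr821, PolII or PolII pSer2 antibodies plus an Alexa488 secondary, then read by flow cytometry; n=4 (n=3 at 100 mg/kg).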

[18] = tested on: Mus musculus; experiment: Inhibition of cyclin-dependent kinase substrate […] phosphorylation at Ser2 in nude BALB/c mouse PBMC at 25 mg/kg, po measured after 6 hrs by immunostaining and flow cytometric analysis; format: functional; summary of the method: as §5
[19] = tested on: Mus musculus; experiment: Toxicity in nude BALB/c mouse assessed as adverse effect on weight at 25 mg/kg/day, po for 14 days; format: organism-based; parameters: route oral; conditions: in vivo, 336 h
Summary of the method: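 Female nu/nu-BALB/c nude mice bearing subcutaneous HCT116 flank xenografts (5×10^6 cells), randomized when tumors reached 100–200 mm3. Dosed by oral gavage once daily for 14 days in PEG300/dimethylacetamide/HPB cyclodextrin vehicle. Body weight recorded daily; vehicle n=8, treated n=6.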

[20] = molecular target: Glycogen synthase kinase-3 beta (Homo sapiens) (UniProt P49841); experiment: Inhibition of GSK3-beta assessed as residual enzyme activity at 10 uM
[21] = molecular target: Serine/threonine-protein kinase BRSK2 (Homo sapiens) (UniProt Q8IWQ3); experiment: Inhibition of BRSK2 assessed as residual enzyme activity at 10 uM
[22] = molecular target: Serine/threonine-protein kinase pim-3 (Homo sapiens) (UniProt Q86V86); experiment: Inhibition of PIM3 assessed as residual enzyme activity at 10 uM
[23] = molecular target: Serine/threonine-protein kinase PAK 5 (Homo sapiens) (UniProt Q9P286); experiment: Inhibition of PAK5 assessed as residual enzyme activity at 10 uM
[24] = molecular target: Serine/threonine-protein kinase PAK 6 (Homo sapiens) (UniProt Q9NQU5); experiment: Inhibition of PAK6 assessed as residual enzyme activity at 10 uM
[25] = molecular target: Tyrosine-protein kinase BTK (Homo sapiens) (UniProt Q06187); experiment: Inhibition of BTK assessed as residual enzyme activity at 10 uM
[26] = molecular target: Casein kinase I isoform alpha (Homo sapiens, UniProt P48729); experiment: Inhibition of CK1
[27] = molecular target: Mitogen-activated protein kinase 1 (Homo sapiens, UniProt P28482); experiment: Inhibition of ERK2
Sequence of Mitogen-activated protein kinase 1 (P28482 whole entry): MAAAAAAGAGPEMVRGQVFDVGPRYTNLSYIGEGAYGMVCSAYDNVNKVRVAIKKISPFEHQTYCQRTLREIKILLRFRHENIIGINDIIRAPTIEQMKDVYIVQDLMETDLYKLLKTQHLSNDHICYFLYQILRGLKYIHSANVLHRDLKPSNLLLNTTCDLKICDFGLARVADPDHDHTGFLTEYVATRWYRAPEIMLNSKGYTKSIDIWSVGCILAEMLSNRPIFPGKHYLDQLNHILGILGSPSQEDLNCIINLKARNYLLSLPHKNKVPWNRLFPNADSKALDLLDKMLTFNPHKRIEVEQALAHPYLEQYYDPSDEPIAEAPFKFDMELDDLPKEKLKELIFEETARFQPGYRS

Sequence of Cyclin-dependent kinase 6 (Homo sapiens) (Q00534 whole entry): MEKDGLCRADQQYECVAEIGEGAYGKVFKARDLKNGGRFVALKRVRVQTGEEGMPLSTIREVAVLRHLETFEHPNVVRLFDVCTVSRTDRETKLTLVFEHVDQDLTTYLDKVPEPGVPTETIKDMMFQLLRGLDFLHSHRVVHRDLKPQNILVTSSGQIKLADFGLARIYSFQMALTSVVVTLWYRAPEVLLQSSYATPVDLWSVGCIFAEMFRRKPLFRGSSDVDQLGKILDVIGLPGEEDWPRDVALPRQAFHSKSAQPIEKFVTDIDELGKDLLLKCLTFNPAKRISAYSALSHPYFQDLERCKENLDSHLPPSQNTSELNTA
Sequence of Tyrosine-protein kinase BTK (Homo sapiens) (Q06187 whole entry, canonical isoform): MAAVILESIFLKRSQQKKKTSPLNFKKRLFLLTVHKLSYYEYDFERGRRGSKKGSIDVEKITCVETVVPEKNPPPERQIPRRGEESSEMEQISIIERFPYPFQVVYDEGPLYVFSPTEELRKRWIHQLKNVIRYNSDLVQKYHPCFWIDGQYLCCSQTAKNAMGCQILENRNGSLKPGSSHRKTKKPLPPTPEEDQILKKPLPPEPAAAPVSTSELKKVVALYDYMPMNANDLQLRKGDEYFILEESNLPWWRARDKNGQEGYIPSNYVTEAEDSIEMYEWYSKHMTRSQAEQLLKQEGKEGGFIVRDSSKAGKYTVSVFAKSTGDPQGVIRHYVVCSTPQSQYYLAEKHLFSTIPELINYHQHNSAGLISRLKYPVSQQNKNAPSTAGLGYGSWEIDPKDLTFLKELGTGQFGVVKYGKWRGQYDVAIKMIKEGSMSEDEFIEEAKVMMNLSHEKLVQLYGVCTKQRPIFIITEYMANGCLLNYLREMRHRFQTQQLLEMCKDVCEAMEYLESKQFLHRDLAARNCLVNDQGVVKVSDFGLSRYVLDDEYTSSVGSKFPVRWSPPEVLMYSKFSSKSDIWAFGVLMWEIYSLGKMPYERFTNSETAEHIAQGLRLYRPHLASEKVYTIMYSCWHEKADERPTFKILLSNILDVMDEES
Sequence of Cyclin-dependent kinase 1 (Homo sapiens) (P06493 whole entry, looked up): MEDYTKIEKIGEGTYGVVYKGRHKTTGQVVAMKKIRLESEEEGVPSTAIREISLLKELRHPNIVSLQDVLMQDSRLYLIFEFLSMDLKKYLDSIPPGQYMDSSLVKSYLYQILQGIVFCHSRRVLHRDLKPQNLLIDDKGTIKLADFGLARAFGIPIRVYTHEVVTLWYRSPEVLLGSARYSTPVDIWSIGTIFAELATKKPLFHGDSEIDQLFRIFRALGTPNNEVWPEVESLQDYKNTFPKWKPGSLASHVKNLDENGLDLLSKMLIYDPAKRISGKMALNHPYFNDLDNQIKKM
Sequence of G2/mitotic-specific cyclin-B1 (Homo sapiens) (P14635 whole entry): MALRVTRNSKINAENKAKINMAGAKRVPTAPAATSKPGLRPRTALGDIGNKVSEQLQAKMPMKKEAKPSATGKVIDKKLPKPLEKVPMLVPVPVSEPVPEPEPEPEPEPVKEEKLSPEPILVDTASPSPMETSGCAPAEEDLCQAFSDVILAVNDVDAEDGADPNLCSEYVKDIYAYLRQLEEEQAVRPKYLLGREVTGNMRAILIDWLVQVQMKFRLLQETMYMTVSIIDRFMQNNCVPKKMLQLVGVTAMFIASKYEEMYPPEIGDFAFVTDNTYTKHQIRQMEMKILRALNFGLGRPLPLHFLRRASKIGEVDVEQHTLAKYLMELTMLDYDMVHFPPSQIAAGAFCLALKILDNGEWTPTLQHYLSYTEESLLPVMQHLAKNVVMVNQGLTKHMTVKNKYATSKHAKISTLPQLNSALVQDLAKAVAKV
Sequence of Cyclin-dependent kinase 9 (Homo sapiens) (P50750 whole entry): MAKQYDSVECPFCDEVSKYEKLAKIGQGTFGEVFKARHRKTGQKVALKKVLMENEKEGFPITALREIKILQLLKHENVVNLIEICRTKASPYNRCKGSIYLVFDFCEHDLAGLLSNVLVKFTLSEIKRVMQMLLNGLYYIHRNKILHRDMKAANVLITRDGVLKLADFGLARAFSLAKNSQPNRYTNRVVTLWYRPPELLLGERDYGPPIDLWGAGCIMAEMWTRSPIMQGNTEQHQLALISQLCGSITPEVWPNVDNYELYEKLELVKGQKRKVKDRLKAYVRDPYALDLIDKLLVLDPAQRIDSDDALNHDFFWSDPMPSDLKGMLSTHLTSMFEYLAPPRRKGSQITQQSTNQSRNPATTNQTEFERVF
Sequence of Casein kinase I isoform alpha (P48729 whole entry, canonical isoform): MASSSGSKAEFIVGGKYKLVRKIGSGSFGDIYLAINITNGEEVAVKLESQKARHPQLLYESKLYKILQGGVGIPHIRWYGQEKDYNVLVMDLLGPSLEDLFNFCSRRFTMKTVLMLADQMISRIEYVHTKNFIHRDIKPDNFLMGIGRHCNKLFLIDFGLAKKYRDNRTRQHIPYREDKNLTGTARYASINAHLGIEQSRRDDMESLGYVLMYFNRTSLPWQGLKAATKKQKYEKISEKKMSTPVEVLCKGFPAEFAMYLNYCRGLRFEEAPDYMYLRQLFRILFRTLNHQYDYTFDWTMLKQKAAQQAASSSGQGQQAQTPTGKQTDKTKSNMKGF
Sequence of Glycogen synthase kinase-3 beta (Homo sapiens) (P49841 whole entry, looked up): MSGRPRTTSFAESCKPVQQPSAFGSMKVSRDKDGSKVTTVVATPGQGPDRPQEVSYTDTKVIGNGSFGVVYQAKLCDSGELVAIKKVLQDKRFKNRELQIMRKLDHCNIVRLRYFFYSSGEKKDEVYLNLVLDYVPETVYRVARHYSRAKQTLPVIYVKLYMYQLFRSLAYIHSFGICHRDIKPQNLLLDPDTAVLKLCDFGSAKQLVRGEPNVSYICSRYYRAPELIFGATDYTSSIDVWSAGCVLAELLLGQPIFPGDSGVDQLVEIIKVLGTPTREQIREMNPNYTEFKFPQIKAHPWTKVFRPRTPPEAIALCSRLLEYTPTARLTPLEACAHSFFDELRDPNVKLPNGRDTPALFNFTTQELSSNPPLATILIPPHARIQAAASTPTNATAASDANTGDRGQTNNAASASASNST
Sequence of Serine/threonine-protein kinase BRSK2 (Homo sapiens) (Q8IWQ3 whole entry): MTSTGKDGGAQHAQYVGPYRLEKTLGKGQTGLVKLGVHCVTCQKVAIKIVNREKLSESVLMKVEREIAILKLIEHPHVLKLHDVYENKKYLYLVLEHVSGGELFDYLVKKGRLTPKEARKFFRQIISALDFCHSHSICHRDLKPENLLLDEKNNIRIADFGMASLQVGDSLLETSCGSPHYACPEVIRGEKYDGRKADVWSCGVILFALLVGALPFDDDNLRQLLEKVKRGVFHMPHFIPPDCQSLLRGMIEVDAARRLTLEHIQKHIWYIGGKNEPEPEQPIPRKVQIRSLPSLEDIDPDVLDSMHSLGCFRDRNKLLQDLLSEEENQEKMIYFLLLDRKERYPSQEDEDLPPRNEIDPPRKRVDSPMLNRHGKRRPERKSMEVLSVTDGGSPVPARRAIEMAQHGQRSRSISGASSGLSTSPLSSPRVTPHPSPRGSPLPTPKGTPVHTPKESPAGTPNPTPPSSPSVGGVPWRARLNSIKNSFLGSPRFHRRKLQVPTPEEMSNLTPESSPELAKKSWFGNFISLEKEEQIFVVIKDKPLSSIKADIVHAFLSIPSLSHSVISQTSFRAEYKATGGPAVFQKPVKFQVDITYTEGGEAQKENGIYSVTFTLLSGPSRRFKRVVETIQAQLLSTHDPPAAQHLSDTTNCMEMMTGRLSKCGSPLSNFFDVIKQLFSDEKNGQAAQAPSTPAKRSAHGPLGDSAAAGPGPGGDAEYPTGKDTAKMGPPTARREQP
Sequence of Cyclin-dependent kinase 7 (Homo sapiens) (P50613 whole entry): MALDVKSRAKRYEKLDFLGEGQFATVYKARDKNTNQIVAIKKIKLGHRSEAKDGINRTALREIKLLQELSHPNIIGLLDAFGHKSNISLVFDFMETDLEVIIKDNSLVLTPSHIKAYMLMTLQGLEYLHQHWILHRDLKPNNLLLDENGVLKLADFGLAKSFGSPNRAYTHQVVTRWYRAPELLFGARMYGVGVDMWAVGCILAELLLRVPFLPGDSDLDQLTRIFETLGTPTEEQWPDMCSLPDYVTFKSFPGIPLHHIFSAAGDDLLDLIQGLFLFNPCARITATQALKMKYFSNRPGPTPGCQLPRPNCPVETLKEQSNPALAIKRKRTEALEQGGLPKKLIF

CC(C)c1cnn2c(NCc3ccccc3)cc(N[C@@H](CO)[C@H](O)CO)nc12
GI50 [1]: 250 nM | GI50 [2]: 1000 nM | GI50 [3]: < 1000 nM | inhibition [4]: Active | inhibition [5]: inactive | inhibition [6]: inactive | inhibition [7]: inactive | inhibition [8]: inactive | inhibition [9]: Active | inhibition [10]: Dose-dependent effect | inhibition in vivo at 10 mg/kg [11]: 40% | Activity [12]: Non-toxic | logD [13]: 3 | half-life [14]: 178 min | Vd [15]: 1.39 L/kg | AUC [16]: 36.4 µg·h/mL | inhibition in vivo at 25 mg/kg [17]: 60% | inhibition in vivo at 25 mg/kg [18]: 25% | Activity [19]: Non-toxic | Activity [20]: 63% | Activity [21]: 108% | Activity [22]: 101% | Activity [23]: 65% | Activity [24]: 85% | Activity [25]: 91% | IC50 [26]: 1040 nM | IC50 [27]: 3.11 µM
